Series [1] can be described thus: Inhibition of HIV1 NL4-3 gp160 assessed as inhibition of interaction between gp120 and host CD4 receptor by cell-cell fusion assay. On the set-up: species or system Human immunodeficiency virus 1.
Series [2] relates to Human immunodeficiency virus 1. Description: Antiviral activity against Human immunodeficiency virus 1 NL4-3 infected HeLaP4 cells after 5 days by beta-galactosidase reporter assay. The format is functional, organism-based. Particulars: Human immunodeficiency virus 1, NL4-3, HeLaP4, 120 h. An outline of the steps:
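HeLa-P4 cells were premixed with NL4-3 virus and added at 10^5 cells/mL to wells containing diluted compound. Plates were incubated for 5 days at 37 °C in humidified 5% CO₂. Infection was quantified with a β-galactosidase reporter assay.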

Series [3] has as its system Human immunodeficiency virus 1. Description: Antiviral activity against Human immunodeficiency virus 1 isolate 04-116886_VL_578.66. The format is functional. An outline of the steps:
(§1)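 Testing against these strains was contracted out and used the PhenoSense phenotypic antiviral assay.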

The subject of series [4] is Human immunodeficiency virus 1. Description: Antiviral activity against Human immunodeficiency virus 1 isolate 04-116873_VL_754.51. Type of series: functional. In a few lines:
as §1

The subject of series [5] is Human immunodeficiency virus 1. Description: Antiviral activity against Human immunodeficiency virus 1 HXB2. Type of series: functional. An outline of the steps:
as §1

Series [6] relates to Human immunodeficiency virus 1. Description: Antiviral activity against Human immunodeficiency virus 1 isolate 04-116884_VL_328.45. The format is functional. In a few lines: as §1
In series [7] the test system is Human immunodeficiency virus 1. Description: Antiviral activity against Human immunodeficiency virus 1 isolate 04-116877_VL_938.28. The format is functional. An outline of the steps:
as §1

The subject of series [8] is Human immunodeficiency virus 1. Description: Antiviral activity against Human immunodeficiency virus 1 isolate 04-116870_VL_181.51. Type of series: functional. An outline of the steps: as §1
In series [9] the test system is Human immunodeficiency virus 1. Description: Antiviral activity against Human immunodeficiency virus 1 isolate 04-116889_VL_440.85. Type of series: functional. In a few lines:
as §1

Series [10] has as its system Human immunodeficiency virus 1. Description: Antiviral activity against Human immunodeficiency virus 1 isolate 04-116875_VL_279.69. The format is functional. In a few lines: as §1
The test system of series [11] is Human immunodeficiency virus 1. Description: Antiviral activity against Human immunodeficiency virus 1 isolate 04-116883_VL_432.63. Type of series: functional. An outline of the steps: as §1
Series [12] has as its system Human immunodeficiency virus 1. Description: Antiviral activity against Human immunodeficiency virus 1 isolate 04-116867_VL_837.51. The format is functional. In a few lines: as §1
Series [13] in a line: Fraction of compound absorbed in rat at 1 mg/kg, iv and 1 mg/kg, po. Type of series: ADME, organism-based. Particulars: in vivo, read-out: Fabs.
The subject of series [14] is Human immunodeficiency virus 1. Description: Antiviral activity against Human immunodeficiency virus 1 isolate 04-116881_VL_338.52. The format is functional. In a few lines: as §1
Series [15] deals with Human immunodeficiency virus 1. Description: Antiviral activity against Human immunodeficiency virus 1 isolate 04-116880_VL_696.65. The format is functional. In a few lines: as §1
Series [16] deals with Human immunodeficiency virus 1. Description: Antiviral activity against Human immunodeficiency virus 1 isolate 04-116890_VL_781.45. Type of series: functional. In a few lines: as §1
Series [17] relates to Human immunodeficiency virus 1. Description: Antiviral activity against Human immunodeficiency virus 1 isolate 04-116888_VL_113.66. The format is functional. In a few lines:
as §1

Series [18] relates to Human immunodeficiency virus 1. Description: Antiviral activity against Human immunodeficiency virus 1 isolate 04-116885_VL_530.54. Type of series: functional. In a few lines:
as §1

Series [19] has as its system Rattus norvegicus. Description: Unbound volume of distribution in rat at 1 mg/kg, iv and 1 mg/kg, po. Type of series: ADME, organism-based. Particulars: in vivo.
The subject of series [20] is Human immunodeficiency virus 1. Description: Antiviral activity against Human immunodeficiency virus 1 isolate 04-116874_VL_560.34. Type of series: functional. In a few lines:
as §1

Series [21] concerns Human immunodeficiency virus 1. Description: Antiviral activity against Human immunodeficiency virus 1 isolate 04-116876_VL_969.72. The format is functional. In a few lines:
as §1

Series [22] deals with Human immunodeficiency virus 1. Description: Antiviral activity against Human immunodeficiency virus 1 isolate 04-116872_VL_186.32. Type of series: functional. In a few lines: as §1
Series [23] has as its system Human immunodeficiency virus 1. Description: Antiviral activity against Human immunodeficiency virus 1 isolate 04-116868_VL_518.14. The format is functional. In a few lines: as §1
For series [24], the system named is Human immunodeficiency virus 1. Description: Antiviral activity against Human immunodeficiency virus 1 isolate 04-116871_VL_781.69. Type of series: functional. An outline of the steps:
as §1

In series [25] the test system is Human immunodeficiency virus 1. Description: Antiviral activity against Human immunodeficiency virus 1 JRCSF. The format is functional, Human immunodeficiency virus type 1 (JRCSF ISOLATE). An outline of the steps: as §1
The subject of series [26] is Human immunodeficiency virus 1. Description: Antiviral activity against Human immunodeficiency virus 1 isolate 04-116878_VL_241.32. Type of series: functional. An outline of the steps:
as §1

Series [27] concerns Human immunodeficiency virus 1. Description: Antiviral activity against Human immunodeficiency virus 1 isolate 04-116892_VL_534.93. The format is functional. In a few lines: as §1
Series [28] relates to Human immunodeficiency virus 1. Description: Antiviral activity against Human immunodeficiency virus 1 isolate 04-116879_VL_988.03. The format is functional. An outline of the steps: as §1
For series [29], the system named is Human immunodeficiency virus 1. Description: Antiviral activity against Human immunodeficiency virus 1 isolate 04-116882_VL_624.75. The format is functional. An outline of the steps:
as §1

For series [30], the system named is Human immunodeficiency virus 1. Description: Antiviral activity against Human immunodeficiency virus 1 isolate 04-116869_VL_833.52. Type of series: functional. In a few lines:
as §1

The subject of series [31] is Human immunodeficiency virus 1. Description: Antiviral activity against Human immunodeficiency virus 1 isolate 04-116893_VL_193.95. The format is functional. In a few lines:
as §1

A short description of series [32]: Half life in rat at 1 mg/kg, iv and 1 mg/kg, po. Type of series: ADME, organism-based. Particulars: in vivo.
The nature of series [33]: Bioavailability in rat at 1 mg/kg. The format is ADME, organism-based. Particulars: in vivo.
The nature of series [34]: Clearance in rat at 1 mg/kg, iv and 1 mg/kg, po. Particulars: in vivo. The format is ADME, organism-based.
The test system of series [35] is Rattus norvegicus. Description: Unbound clearance in rat at 1 mg/kg, iv and 1 mg/kg, po. The format is ADME, organism-based. As to conditions: in vivo.

By IC50 is commonly meant the point on the concentration scale where inhibition reaches its midpoint. Turning to `CC(Oc1ccnc2ccccc12)C(=O)N1CCN(C(=O)c2ccccc2)C[C@H]1C` (some centres undefined), the IC50 in series [1] amounted to 7.43 µM.
For `CNC(=O)c1ccc(O[C@@H](C)C(=O)N2CCN(C(=O)c3ccccc3)C[C@H]2C)c2c(C)n[nH]c12`, in series [1], the IC50 is greater than 10 µM.
Consider `CNc1nccc2c(O[C@@H](C)C(=O)N3CCN(C(=O)c4ccccc4)C[C@H]3C)cccc12`, for which, in series [1], the IC50 came out at 0.061 µM.
`CNC(=O)c1nccc2c(O[C@@H](C)C(=O)N3CCN(C(=O)c4ccccc4)C[C@H]3C)ccc(F)c12`: the IC50 amounted to 0.031 µM in [1] and 0.02 µM in [2].
For `CNC(=O)c1cc(OC)c(O[C@@H](C)C(=O)N2CCN(c3n[nH]c4ccccc34)C[C@H]2C)cn1`, the IC50 in series [1] stood at 0.042 µM; in [2], 0.979 µM.
Turning to `CNC(=O)c1cc(OC)c(O[C@@H](C)C(=O)N2CCN(c3nccc4[nH]ccc34)C[C@H]2C)cn1`, the figures for the IC50 in [1] and in [2] were 0.029 µM and greater than 1 µM, respectively.
In the case of `C[C@H](Oc1cccc2nc(N(C)C)ccc12)C(=O)N1CCN(C(=O)c2ccccc2)C[C@H]1C`, the IC50 in series [1] was 3.2 µM.
As to `CNC(=O)c1ccc(O[C@@H](C)C(=O)N2CCN(C(=O)c3ccccc3)C[C@H]2C)c2ccncc12`, the IC50 in series [1] came to 21.2 µM.
As a reminder, the IC90 is the point of the concentration-response curve where the effect stands at 90%. Read a high IC90 as a need for much substance. For `CNC(=O)c1cc(OC)c(O[C@@H](C)C(=O)N2CCN(C(=O)c3ccccc3)C[C@H]2C)cn1`, the IC90 is greater than 2.22 µM in series [3]; 0.021 µM in series [4]; 0.013 µM in series [5]; 0.009 µM in [6]; 0.021 µM in series [7]; 0.044 µM in series [8]. Besides, the IC90 in [9] was 0.056 µM; in series [10], 0.213 µM; in series [11], greater than 2.22 µM; in series [12], 0.383 µM; in series [14], 0.299 µM; in series [15], greater than 2.22 µM. For the same molecule, the IC90 in series [16] is 0.17 µM; in series [17], greater than 2.22 µM; in series [18], 0.178 µM; in [20], 0.071 µM; in series [21], 0.436 µM; in series [22], greater than 2.22 µM. The IC90 is 0.026 µM in series [23]; 0.009 µM in series [24]; 0.004 µM in series [25]; greater than 2.22 µM in series [26]; greater than 2.22 µM in [27]; 0.242 µM in series [28]. The results for the IC90 in series [29], in [30] and in series [31] were 0.106 µM, 0.122 µM and 0.354 µM, respectively. For the same molecule, in series [13], the Fa came to 100%. Further, in series [1], the IC50 was determined as 0.014 µM. In addition, the Vdu in the series on Rattus norvegicus [19] stood at 2.2 L/kg.
The term half-life denotes the time in which the quantity being followed falls by half. Low values mean fast loss, high ones slow loss. The bioavailability is the share of a dose that reaches the circulation, judged against a reference dose that is usually intravenous. A lower bioavailability goes with poor availability. In series [32], `CNC(=O)c1nccc2c(O[C@@H](C)C(=O)N3CCN(C(=O)c4ccccc4)C[C@H]3C)cccc12` gave a half-life of 30 min. In series [33], this molecule registered a bioavailability of 45%. For the same molecule, in series [13], the Fa was 55%. In series [34], the clearance was 2.46 L/h/kg. Further, the IC50 in series [1] came out at 0.021 µM; in [2], 0.0015 µM. The molecule also displayed a Vdu in the series on Rattus norvegicus [19] of 3.5 L/kg. Further, the CL free in the series with Rattus norvegicus [35] is 5.4 L/h/kg.
For the molecule `CNC(=O)c1cc(OC)c(O[C@@H](C)C(=O)N2CCN(c3ncnc4[nH]cnc34)C[C@H]2C)cn1`, the IC50 in [1] worked out at 0.296 µM.
Same read-out and setting: the result for `Cc1nc2c(OC(C)C(=O)N3CCN(C(=O)c4ccccc4)C[C@H]3C)cccc2[nH]1` (some centres undefined) reads 0.834 µM.
Consider `CC(Oc1cccc2cccnc12)C(=O)N1CCN(C(=O)c2ccccc2)C[C@H]1C` (some centres undefined), for which the IC50 came to 0.433 µM in series [1] and 0.449 µM in [2].
`Cc1n[nH]c2cccc(OC(C)C(=O)N3CCN(C(=O)c4ccccc4)C[C@H]3C)c12` (some centres undefined): the IC50 in [1] worked out at 0.016 µM; in [2], 0.036 µM.
As to `Cc1nn(C)c2cccc(OC(C)C(=O)N3CCN(C(=O)c4ccccc4)C[C@H]3C)c12` (some centres undefined), the IC50 in series [1] amounted to 0.015 µM; in [2] it was 0.079 µM.
With `CNC(=O)c1cc(OC)c(O[C@@H](C)C(=O)N2CCN(c3ncccn3)C[C@H]2C)cn1`, the IC50 in series [1] worked out at 0.071 µM; in [2] it was 1.62 µM.

Values taken from ChEMBL document CHEMBL1155317, “Design and optimisation of potent gp120-CD4 inhibitors” (Bioorg Med Chem Lett, 2009).
